Assay results gathered from unrelated publications.
Values after ≈ are worked out from the molar mass of the structure shown.

Structure (SMILES)	organism	assay	system	setting	quantity	value
O=C(O)c1cn(C2CC2)c2cc(N3CCNCC3)c(F)cc2c1=O	Shigella sonnei	microbial growth	ATCC25931		MIC	0.88 µM (≈ 0.292 µg/mL)
COc1ccc(Cc2[nH]/c(=N/C(=O)C34CC5CC(CC(C5)C3)C4)n(C)c2-c2ccc(OC(=O)C3CC3)c(OC)c2)cc1	Hepatitis B virus	viral replication, inhibitor	HePAD38		IC50	49300 nM
Cc1c(C(N)=O)c(N)n(N)c(=O)c1C#N	Saccharomyces cerevisiae	microbial growth, well diffusion	ATCC9763	500 µg/mL	inhibition zone	11 mm
COc1ccc(Cc2[nH]/c(=N/C(=O)C34CC5CC(CC(C5)C3)C4)n(C)c2Cc2ccc(OC)c(OC)c2)cc1	Hepatitis B virus	viral replication, inhibitor	HePAD38		IC50	240 nM
O=C(NC(=S)Nc1ccccn1)c1cccs1	Leishmania tropica	parasite growth, resazurin		promastigote	IC50	790 nM
CC(=O)N1CCN(c2ccc(OCC3COC(Cn4ccnc4)(c4ccc(Cl)cc4Cl)O3)cc2)CC1 (stereo not shown)	Saccharomyces cerevisiae	microbial growth, well diffusion	ATCC9763	500 µg/mL	inhibition zone	20 mm
O=C(NC(=S)Nc1nccs1)c1cccs1	Leishmania tropica	parasite growth, resazurin		promastigote	IC50	1530 nM
N#Cc1c(-c2ccc(Cl)cc2Cl)c(C(N)=O)c(N)n(N)c1=O	Saccharomyces cerevisiae	microbial growth, well diffusion	ATCC9763	500 µg/mL	inhibition zone	10 mm
COc1ccc(Cc2[nH]/c(=N/C(=O)C34CC5CC(CC(C5)C3)C4)n(C)c2-c2ccc(OC(=O)c3ccc(C(F)(F)F)cc3)c(OC)c2)cc1	Hepatitis B virus	viral replication, inhibitor	HePAD38		IC50	5220 nM
O=C(NC(=S)Nc1cccc(O)c1)c1ccco1	Leishmania tropica	parasite growth, resazurin		promastigote	IC50	680 nM
